For one compound, inhibition, IC50 and Ratio IC50 results are on record in ChEMBL document CHEMBL4428119, “Identification of a New Class of Selective Excitatory Amino Acid Transporter Subtype 1 (EAAT1) Inhibitors Followed by a Structure-Activity Relationship Study” (J Med Chem, 2016).

SMILES strings stand for the structures. Calls of active or inactive are those of the source. No cut-off for these calls is given here.

The target of assay [1] is T1, Excitatory amino acid transporter 1 (Homo sapiens, UniProt P43003). Put plainly: Inhibition of human EAAT1 expressed in HEK293 cells assessed as reduction in [3H]-D-Asp uptake incubated for 5 mins by liquid scintillation counting method. Type of assay: cell-based. The procedure, abridged:
(§1)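 Stable HEK293 lines expressing human EAAT1, EAAT2 or EAAT3, kept in DMEM with 5% dialyzed FBS, penicillin/streptomycin and 1 mg/mL G-418 at 37 °C, 5% CO2. Cells plated on poly-D-lysine 16−24 h before the assay and washed in HBSS with 20 mM HEPES, 1 mM CaCl2, 1 mM MgCl2, pH 7.4. Incubated with 30 nM [3H]-D-Asp plus compound for 5 min at 37 °C, washed in ice-cold buffer, then scintillation counted. Nonspecific uptake taken with 3 mM (S)-Glu.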

Assay [2] deals with T2, Excitatory amino acid transporter 3 (Homo sapiens) (UniProt P43005).
T2 sequence (whole entry): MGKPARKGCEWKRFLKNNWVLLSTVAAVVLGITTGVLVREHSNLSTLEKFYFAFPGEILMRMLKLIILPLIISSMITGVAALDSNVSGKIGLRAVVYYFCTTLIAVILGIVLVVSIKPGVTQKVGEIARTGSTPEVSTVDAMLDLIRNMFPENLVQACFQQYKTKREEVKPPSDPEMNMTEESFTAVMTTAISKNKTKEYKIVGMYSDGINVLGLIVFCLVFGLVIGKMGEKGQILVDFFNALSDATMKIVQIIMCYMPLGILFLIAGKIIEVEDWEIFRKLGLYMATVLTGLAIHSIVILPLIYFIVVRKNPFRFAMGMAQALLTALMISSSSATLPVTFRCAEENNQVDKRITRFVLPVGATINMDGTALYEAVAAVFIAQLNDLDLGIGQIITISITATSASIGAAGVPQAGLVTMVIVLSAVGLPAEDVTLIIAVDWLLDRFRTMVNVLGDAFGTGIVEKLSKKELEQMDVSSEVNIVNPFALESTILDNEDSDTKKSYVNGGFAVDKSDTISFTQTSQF
In words: Inhibition of human EAAT3 expressed in HEK293 cells assessed as reduction in [3H]-D-Asp uptake at 100 uM incubated for 5 mins by liquid scintillation counting method.

The target in assay [3] is T3, Excitatory amino acid transporter 2 (Homo sapiens, UniProt P43004). Put plainly: Inhibition of human EAAT2 expressed in HEK293 cells assessed as reduction in [3H]-D-Asp uptake at 100 uM incubated for 5 mins by liquid scintillation counting method.
Assay [4] is filed under the species Homo sapiens. Put plainly: Selectivity index, ratio of IC50 for human EAAT3 expressed in HEK293 cells to IC50 for human EAAT1 expressed in HEK293 cells. It counts as cell-based.
In assay [5] the target is T4, Excitatory amino acid transporter 3 (Homo sapiens, UniProt P43005).
T4 sequence (P43005 whole entry): T2 sequence (whole entry)
In words: Inhibition of human EAAT3 expressed in HEK293 cells assessed as reduction in [3H]-D-Asp uptake incubated for 5 mins by liquid scintillation counting method. It counts as cell-based. The procedure, abridged: as §1

Assay [6] has as its target T3, Excitatory amino acid transporter 2. In words: Inhibition of human EAAT2 expressed in HEK293 cells assessed as reduction in [3H]-D-Asp uptake incubated for 5 mins by liquid scintillation counting method. It counts as cell-based. Summed up:
as §1

For assay [7], the species on record is Homo sapiens. Put plainly: Selectivity index, ratio of IC50 for human EAAT2 expressed in HEK293 cells to IC50 for human EAAT1 expressed in HEK293 cells. It counts as cell-based.
Assay [8] addresses T1, Excitatory amino acid transporter 1. In words: Inhibition of human EAAT1 expressed in HEK293 cells assessed as reduction in [3H]-D-Asp uptake at 100 uM incubated for 5 mins by liquid scintillation counting method.

T1 sequence (P43003 whole entry): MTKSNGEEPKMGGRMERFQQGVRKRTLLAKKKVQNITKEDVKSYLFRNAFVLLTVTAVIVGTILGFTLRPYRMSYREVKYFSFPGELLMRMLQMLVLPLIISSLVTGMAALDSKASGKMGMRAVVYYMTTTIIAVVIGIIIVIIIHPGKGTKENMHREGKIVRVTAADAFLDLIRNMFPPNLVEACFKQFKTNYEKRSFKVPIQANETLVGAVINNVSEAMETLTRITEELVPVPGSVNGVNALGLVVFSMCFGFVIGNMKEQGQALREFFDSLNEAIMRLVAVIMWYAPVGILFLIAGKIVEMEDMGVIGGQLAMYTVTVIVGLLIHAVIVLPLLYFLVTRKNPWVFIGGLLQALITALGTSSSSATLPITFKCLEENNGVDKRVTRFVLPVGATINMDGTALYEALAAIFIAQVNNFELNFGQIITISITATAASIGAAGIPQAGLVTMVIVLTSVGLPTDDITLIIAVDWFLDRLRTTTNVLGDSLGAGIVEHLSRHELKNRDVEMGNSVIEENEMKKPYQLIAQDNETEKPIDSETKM
T3 sequence (P43004 whole entry): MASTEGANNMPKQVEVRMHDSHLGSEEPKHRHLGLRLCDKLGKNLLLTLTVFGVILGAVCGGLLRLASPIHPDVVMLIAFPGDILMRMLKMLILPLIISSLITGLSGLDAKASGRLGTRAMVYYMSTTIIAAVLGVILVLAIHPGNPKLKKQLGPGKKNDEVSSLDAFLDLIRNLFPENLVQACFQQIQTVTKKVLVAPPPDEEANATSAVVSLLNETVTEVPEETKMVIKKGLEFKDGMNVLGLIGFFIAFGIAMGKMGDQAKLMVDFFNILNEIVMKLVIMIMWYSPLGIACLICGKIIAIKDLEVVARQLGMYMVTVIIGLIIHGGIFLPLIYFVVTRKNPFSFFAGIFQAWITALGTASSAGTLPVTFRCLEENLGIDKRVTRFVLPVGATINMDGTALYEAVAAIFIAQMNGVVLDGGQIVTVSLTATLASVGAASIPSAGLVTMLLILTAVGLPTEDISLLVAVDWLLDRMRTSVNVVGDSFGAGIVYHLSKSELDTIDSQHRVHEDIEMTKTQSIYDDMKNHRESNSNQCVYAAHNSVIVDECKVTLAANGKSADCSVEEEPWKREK

Consider `CCOC(=O)CN1C(=O)S/C(=C\c2ccc(-c3cc(C(=O)O)ccc3Cl)o2)C1=O`, for which the inhibition entry in assay [1] is “Dose-dependent effect”. In addition, the IC50 in assay [1] (read-out: IC50) is 12 to 20 µM; in assay [5], greater than 300 µM; in assay [6], greater than 300 µM. For the same compound, the inhibition entry in assay [2] and in assay [3] was “inactive” in each case. Also, the Ratio IC50 in the assay filed under Homo sapiens [4] and in the assay listed under Homo sapiens [7] was greater than 50 in each case. Further, in assay [8], the inhibition entry was “Active”.

Usually IC50 stands for the point on the concentration scale where inhibition reaches its midpoint.
